A short description of series [1]: Solubility in pH 7.4 PBS solution. It counts as physicochemical.
For series [2], the target named is Voltage-gated inwardly rectifying potassium channel KCNH2 (Homo sapiens, UniProt Q12809). Description: Displacement of [3H] dofetilide from human ERG channel expressed in HEK293 cells. It counts as cell-based. For orientation: Loss of bound radioactivity is the signal in a displacement assay; it reports binding, not function.
In a further series the target is T1, Cathepsin K (Homo sapiens, UniProt P43235).
T1 sequence (P43235 whole entry): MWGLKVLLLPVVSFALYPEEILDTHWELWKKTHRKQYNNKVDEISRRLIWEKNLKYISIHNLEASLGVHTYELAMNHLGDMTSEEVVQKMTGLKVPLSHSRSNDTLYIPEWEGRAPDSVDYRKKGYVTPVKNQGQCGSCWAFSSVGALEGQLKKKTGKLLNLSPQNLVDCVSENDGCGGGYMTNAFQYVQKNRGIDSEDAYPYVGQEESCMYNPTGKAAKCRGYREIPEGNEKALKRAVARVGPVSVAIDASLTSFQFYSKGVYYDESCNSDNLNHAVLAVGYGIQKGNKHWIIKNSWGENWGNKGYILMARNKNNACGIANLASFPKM
Description: Inhibition of human recombinant cathepsin K using Z-Phe-Arg-MCA substrate by fluorimetric assay.

For another series, the system named is Osteoclast. Description: Inhibition of bone resorption in rabbit osteoclasts. The class given is functional, cell-based. Conditions: Oryctolagus cuniculus.
A further series concerns the target Cathepsin S (Homo sapiens, UniProt P25774). Description: Inhibition of human recombinant cathepsin S.
Series [3] in a line: Oral bioavailability in Wistar rat at 10 mg/kg. It counts as ADME, organism-based. The conditions noted are these: in vivo. In short, it runs like this:
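Wistar rats were dosed iv at 2 mg/kg and po at 10 mg/kg. Oral bioavailability (F, %) was derived from the two routes.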

Series [4] in a line: Oral bioavailability in Beagle dog at 1.96 mg/kg. Conditions: in vivo.
Series [5] can be described thus: Oral bioavailability in cynomolgus monkey at 4.63 mg/kg. Conditions: in vivo.
In a further series the target is Cytochrome P450 2C19 (Homo sapiens, UniProt P33261). Description: Inhibition of CYP2C19. It counts as ADME.
The target of another series is Cytochrome P450 2C9 (Homo sapiens, UniProt P11712). Description: Inhibition of CYP2C9. The class given is ADME.
In a further series the target is Procathepsin L (Homo sapiens, UniProt P07711). Description: Inhibition of human recombinant cathepsin L.
The target in the next series is Cytochrome P450 3A4 (Homo sapiens, UniProt P08684). Description: Inhibition of CYP3A4. The class given is ADME.
The target of another series is Cathepsin B (Homo sapiens, UniProt P07858). Description: Inhibition of human recombinant cathepsin B.
For a further series, the target named is T2, Cytochrome P450 1A2 (Homo sapiens, UniProt P05177).
T2 sequence (P05177 whole entry): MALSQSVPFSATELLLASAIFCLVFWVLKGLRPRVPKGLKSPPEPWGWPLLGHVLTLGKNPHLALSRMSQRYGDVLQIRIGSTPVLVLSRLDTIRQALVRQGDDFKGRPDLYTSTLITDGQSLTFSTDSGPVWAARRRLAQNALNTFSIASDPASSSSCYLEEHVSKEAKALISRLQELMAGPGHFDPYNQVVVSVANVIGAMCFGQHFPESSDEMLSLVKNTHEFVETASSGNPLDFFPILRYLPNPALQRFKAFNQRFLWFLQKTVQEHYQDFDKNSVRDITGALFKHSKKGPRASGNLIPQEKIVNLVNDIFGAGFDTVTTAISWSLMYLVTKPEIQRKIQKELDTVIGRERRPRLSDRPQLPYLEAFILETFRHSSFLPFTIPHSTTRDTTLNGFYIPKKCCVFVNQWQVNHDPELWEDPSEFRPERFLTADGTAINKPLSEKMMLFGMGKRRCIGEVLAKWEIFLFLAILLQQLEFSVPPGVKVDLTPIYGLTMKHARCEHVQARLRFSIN
Description: Inhibition of CYP1A2. The class given is ADME.

The nature of series [6]: Half life in plasma. It counts as ADME, cell-free.

Values after ≈ are worked out from the molar mass of the structure shown. A value given as a limit tells only on which side of the number the result lay.

One may read the solubility as the dissolved amount per volume that the medium holds. For orientation: Ki means a measure of affinity in units of concentration, obtained from inhibition or displacement. One may read the IC50 as the point on the concentration scale where inhibition reaches its midpoint. Usually bioavailability stands for dose-corrected exposure relative to a reference, in per cent. What is called half-life is how long it takes for the measured level to halve.

Sequence of Voltage-gated inwardly rectifying potassium channel KCNH2 (Q12809 whole entry): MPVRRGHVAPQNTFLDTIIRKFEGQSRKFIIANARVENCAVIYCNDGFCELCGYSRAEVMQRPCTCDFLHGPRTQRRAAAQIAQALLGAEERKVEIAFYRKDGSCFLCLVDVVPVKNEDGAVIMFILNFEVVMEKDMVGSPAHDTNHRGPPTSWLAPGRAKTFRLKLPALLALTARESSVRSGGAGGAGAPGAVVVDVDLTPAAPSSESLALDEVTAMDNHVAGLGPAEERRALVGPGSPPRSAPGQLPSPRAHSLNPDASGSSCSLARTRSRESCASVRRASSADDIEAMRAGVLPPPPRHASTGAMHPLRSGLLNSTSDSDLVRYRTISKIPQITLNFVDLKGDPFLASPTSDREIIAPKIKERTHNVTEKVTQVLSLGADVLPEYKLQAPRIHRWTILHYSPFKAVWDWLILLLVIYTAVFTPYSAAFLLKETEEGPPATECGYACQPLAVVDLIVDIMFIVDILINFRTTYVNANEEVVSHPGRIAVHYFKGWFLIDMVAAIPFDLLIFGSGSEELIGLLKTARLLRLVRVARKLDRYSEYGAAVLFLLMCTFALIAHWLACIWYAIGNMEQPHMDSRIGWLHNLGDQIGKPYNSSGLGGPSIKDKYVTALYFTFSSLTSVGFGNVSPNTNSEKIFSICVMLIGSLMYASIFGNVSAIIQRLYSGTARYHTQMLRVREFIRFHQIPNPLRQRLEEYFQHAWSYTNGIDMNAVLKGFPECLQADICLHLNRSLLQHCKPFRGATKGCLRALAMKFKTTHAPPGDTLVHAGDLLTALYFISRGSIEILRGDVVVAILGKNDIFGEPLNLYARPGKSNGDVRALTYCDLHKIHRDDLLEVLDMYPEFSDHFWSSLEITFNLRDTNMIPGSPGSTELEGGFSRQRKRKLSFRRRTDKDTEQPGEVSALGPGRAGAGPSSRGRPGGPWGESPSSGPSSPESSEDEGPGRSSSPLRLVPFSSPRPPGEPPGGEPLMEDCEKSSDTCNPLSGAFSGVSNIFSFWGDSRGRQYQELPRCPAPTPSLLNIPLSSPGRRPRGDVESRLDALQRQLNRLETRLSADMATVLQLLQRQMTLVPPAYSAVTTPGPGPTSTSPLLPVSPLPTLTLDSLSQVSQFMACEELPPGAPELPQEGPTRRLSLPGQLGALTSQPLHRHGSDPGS
Sequence of Procathepsin L (P07711 whole entry): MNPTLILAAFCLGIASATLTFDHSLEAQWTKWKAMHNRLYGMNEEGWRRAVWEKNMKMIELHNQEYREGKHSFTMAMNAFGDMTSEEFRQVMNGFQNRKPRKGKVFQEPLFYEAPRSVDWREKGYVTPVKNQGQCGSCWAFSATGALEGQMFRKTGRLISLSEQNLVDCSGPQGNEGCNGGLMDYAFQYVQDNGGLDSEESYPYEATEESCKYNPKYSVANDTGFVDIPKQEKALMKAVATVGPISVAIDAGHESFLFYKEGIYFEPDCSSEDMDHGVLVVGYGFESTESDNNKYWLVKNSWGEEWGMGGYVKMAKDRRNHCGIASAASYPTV
Sequence of Cathepsin S (P25774 whole entry): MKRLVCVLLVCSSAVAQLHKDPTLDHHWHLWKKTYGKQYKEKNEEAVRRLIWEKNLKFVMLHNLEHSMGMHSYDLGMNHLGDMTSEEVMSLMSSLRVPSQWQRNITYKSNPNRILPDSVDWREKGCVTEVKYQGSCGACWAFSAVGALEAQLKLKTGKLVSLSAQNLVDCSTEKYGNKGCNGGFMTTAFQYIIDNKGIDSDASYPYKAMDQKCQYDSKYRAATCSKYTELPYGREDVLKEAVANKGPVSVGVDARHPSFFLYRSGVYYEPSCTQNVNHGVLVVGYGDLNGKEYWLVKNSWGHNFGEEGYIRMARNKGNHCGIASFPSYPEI
Sequence of Cytochrome P450 2C19 (P33261 whole entry): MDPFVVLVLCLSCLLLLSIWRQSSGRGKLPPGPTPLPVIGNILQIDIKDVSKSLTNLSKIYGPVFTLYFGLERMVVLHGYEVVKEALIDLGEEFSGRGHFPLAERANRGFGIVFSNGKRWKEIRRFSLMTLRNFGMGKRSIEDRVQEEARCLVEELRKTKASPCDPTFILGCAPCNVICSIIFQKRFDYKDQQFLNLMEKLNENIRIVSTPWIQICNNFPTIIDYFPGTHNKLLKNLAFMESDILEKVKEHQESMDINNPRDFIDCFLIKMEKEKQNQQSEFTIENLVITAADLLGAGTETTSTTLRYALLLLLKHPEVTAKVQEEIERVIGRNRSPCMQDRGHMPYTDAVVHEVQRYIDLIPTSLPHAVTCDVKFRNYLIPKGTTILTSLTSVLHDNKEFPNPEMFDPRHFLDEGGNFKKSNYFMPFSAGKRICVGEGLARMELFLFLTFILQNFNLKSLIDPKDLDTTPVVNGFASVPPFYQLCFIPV
Sequence of Cytochrome P450 2C9 (P11712 whole entry): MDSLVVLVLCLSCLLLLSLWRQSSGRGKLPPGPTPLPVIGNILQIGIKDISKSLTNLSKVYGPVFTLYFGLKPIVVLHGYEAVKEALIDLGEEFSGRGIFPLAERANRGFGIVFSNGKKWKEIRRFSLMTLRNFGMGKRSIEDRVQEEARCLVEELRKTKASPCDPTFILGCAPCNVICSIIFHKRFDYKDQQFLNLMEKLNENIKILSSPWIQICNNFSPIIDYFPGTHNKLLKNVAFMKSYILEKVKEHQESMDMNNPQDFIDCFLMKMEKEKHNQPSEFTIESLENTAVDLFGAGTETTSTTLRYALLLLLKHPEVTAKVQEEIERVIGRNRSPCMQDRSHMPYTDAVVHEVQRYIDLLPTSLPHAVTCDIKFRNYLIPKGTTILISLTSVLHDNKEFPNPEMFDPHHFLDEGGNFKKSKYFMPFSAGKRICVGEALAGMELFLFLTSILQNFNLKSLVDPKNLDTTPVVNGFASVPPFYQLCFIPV
Sequence of Cytochrome P450 3A4 (P08684 whole entry): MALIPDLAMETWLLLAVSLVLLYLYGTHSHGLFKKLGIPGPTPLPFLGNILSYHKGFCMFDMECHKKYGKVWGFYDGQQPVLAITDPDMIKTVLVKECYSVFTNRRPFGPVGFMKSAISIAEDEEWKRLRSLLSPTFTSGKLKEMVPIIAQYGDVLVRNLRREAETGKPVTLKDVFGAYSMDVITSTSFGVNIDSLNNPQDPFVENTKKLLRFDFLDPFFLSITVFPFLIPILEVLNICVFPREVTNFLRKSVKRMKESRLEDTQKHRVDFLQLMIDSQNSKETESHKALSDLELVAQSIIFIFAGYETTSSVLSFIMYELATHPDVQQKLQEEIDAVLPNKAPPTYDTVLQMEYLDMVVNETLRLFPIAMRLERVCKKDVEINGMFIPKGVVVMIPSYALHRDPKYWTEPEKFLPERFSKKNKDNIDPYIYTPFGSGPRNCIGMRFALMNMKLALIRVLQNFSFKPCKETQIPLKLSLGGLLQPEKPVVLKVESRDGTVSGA

On to `N#Cc1nc(CCCN2CCCCC2)cc(-c2cccc(C(F)(F)F)c2)n1`, for which, in series [1], the solubility is 60 µg/mL (≈ 160 µM). The compound also returned a Ki in series [2] of 160 nM. Compound `CCCc1cc(-c2cc(C(=O)N(CCN(C)C)Cc3ccccc3)cc(C(F)(F)F)c2)nc(C#N)n1` gave a Ki in series [2] of 120 nM. Consider `N#Cc1nc(CCCNCC(F)(F)F)cc(-c2cccc(C(F)(F)F)c2)n1`, for which the IC50 on Cathepsin K was 30 nM. For the same compound, the Ki in series [2] was found to be 500 nM. In the case of `CN1CCN(CCCc2cc(-c3cccc(C(F)(F)F)c3)nc(C#N)n2)CC1`, at Cathepsin K, the IC50 was determined as 10 nM. Regarding `N#Cc1nc(CCCN2CCOCC2)cc(-c2cccc(C(F)(F)F)c2)n1`, at Cathepsin K, the IC50 amounted to 9 nM. In series [2], this compound returned a Ki of 320 nM. Regarding `COCCNCCCc1cc(-c2cccc(C(F)(F)F)c2)nc(C#N)n1`, the IC50 at Cathepsin K came out at 10 nM. Further, the inhibitory constant (Ki) in series [2] worked out at 560 nM. In series [2], `N#Cc1nc(CCCN2CCC(O)CC2)cc(-c2cccc(C(F)(F)F)c2)n1` had a Ki of 1120 nM. Turning to `N#Cc1nc(CCCNc2ccccn2)cc(-c2cccc(C(F)(F)F)c2)n1`, the IC50 at Cathepsin K is 3 nM. As for `N#Cc1nc(CCCNCC(=O)O)cc(-c2cccc(C(F)(F)F)c2)n1`, the inhibition constant (Ki) in series [2] is above 10000 nM.

With `N#Cc1nc(CCCNCc2nnn[nH]2)cc(-c2cccc(C(F)(F)F)c2)n1`, the IC50 with Osteoclast turned out to be 1640 nM; at Cathepsin K, 11 nM. This compound also showed a Ki in series [2] above 10000 nM. In series [2], `N#Cc1nc(CCCNCC(N)=O)cc(-c2cccc(C(F)(F)F)c2)n1` returned a Ki of 3980 nM.

Consider `CC(C)(NCCCc1cc(-c2cccc(C(F)(F)F)c2)nc(C#N)n1)C(N)=O`, for which the IC50 is 16 nM on Cathepsin S; above 35000 nM against Cytochrome P450 2C19; above 35000 nM against Cytochrome P450 2C9; above 10000 nM on Procathepsin L; above 35000 nM at Cytochrome P450 3A4; 2510 nM at Cathepsin B. The IC50 against Cytochrome P450 1A2 is above 35000 nM. Further, the bioavailability amounted to 29% in series [3], 29% in series [4] and 57% in series [5]. The same compound yielded a solubility in series [1] of 393 µg/mL (≈ 1000 µM). As to `N#Cc1nc(CCCNC2(C(N)=O)CC2)cc(-c2cccc(C(F)(F)F)c2)n1`, in series [2], the Ki amounted to 1580 nM.

In series [2], `N#Cc1nc(CCCNC2(C(N)=O)CCC2)cc(-c2cccc(C(F)(F)F)c2)n1` showed a Ki of 2510 nM. Regarding `N#Cc1nc(CCCNC2(C(N)=O)CCOCC2)cc(-c2cccc(C(F)(F)F)c2)n1`, the 50% inhibitory concentration (IC50) on Cathepsin K worked out at 5 nM. In addition, the half-life in series [6] is above 2.5 h. Further, the Ki in series [2] was above 10000 nM. On the same counts, the results for `N#Cc1nc(CCCN2CCOC[C@H]2C(N)=O)cc(-c2cccc(C(F)(F)F)c2)n1` are 13 nM, above 2.5 h and above 10000 nM. `CCCc1cc(-c2cc(C(F)(F)F)ccc2C(=O)N(C)C)nc(C#N)n1`: the IC50 at Cathepsin K stood at 427 nM.

In [2], `CCCc1cc(-c2cc(C(=O)N(C)C)cc(C(F)(F)F)c2)nc(C#N)n1` showed a Ki above 10000 nM. Compound `CCCc1cc(-c2cc(C(=O)N(C)CCN(C)C)cc(C(F)(F)F)c2)nc(C#N)n1` yielded an inhibitory constant (Ki) in series [2] of 710 nM.

In the case of `CCCc1cc(-c2cc(C(=O)N(C)Cc3ccccc3)cc(C(F)(F)F)c2)nc(C#N)n1`, the IC50 on Cathepsin K was 9 nM.

With `N#Cc1nc(CCC(=O)O)cc(-c2cccc(C(F)(F)F)c2)n1`, the IC50 at Cathepsin K turned out to be 166 nM. This compound also had a Ki in series [2] above 10000 nM. For the compound `CCC(CC)NC(=O)CCc1cc(-c2cccc(C(F)(F)F)c2)nc(C#N)n1`, the concentration for half-maximal inhibition (IC50) on Cathepsin K is 389 nM. Turning to `CNCCCc1cc(-c2cccc(C(F)(F)F)c2)nc(C#N)n1`, the IC50 on Cathepsin K was 6 nM.

For the origin of these results see ChEMBL document CHEMBL1268809, “Optimisation of 2-cyano-pyrimidine inhibitors of cathepsin K: improving selectivity over hERG” (Bioorg Med Chem Lett, 2010).
